Test results reported in ChEMBL document CHEMBL1123427, “Synthesis of thyrotropin-releasing hormone analogues. 2. Tripeptides structurally greatly differing from TRH with high central nervous system activity” (1986).
Residues, ends and D or L forms follow the SMILES beside them.

Tests used:
Rattus norvegicus [1] = experiment: Ability of 80 mg/kg to inhibit the cataleptic effect of haloperidol in rat; type: functional
Mus musculus = species: Mus musculus; experiment: Reduction of hexobarbital induced sleeping time in mice.; type: functional
Rattus norvegicus [2] = species: Rattus norvegicus; experiment: Dose that inhibited cataleptic effect of haloperidol in rat by 50%; type: functional
Rattus norvegicus [3] = species: Rattus norvegicus; experiment: Thyrotropin releasing activity (TSH) was evaluated by measuring the TSH response to the compound by radioimmunoassay in two doses in the rat; type: functional
In short: (§1)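 Rat two-point assay at 1 and 10 μg. TSH response is measured by radioimmunoassay. Compounds are dissolved in physiological saline (5 mL/kg), and controls receive the same volume of saline. n = 10 animals per treatment. Significance is given as p < 0.01 and p < 0.001.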

Rattus norvegicus [4] = species: Rattus norvegicus; experiment: Thyrotropin releasing activity (TSH) was evaluated by measuring the TSH response to the compound by radioimmunoassay in two doses in the rat; np denotes Slightly significant but not parallel TSH response to the lower and upper dose s used; type: functional, organism-based; in short: as §1
Rattus norvegicus [5] = experiment: Ability of 80 mg/kg to inhibit the cataleptic effect of haloperidol in rat; Potentiating effect; type: functional, organism-based; set-up: dose 80 mg/kg; conditions: at 80 mg/kg
Rattus norvegicus [6] = species: Rattus norvegicus; experiment: Doses that inhibited cataleptic effect of haloperidol in rat by 50%; type: functional

Which results are given for `CC(C)C[C@H](NC(=O)[C@@H]1CCC(=O)O1)C(=O)N1CCC[C@H]1C(N)=O`?
inhibition in vivo at 80 mg/kg (Rattus norvegicus [1]): 40%; Sleeping time (Mus musculus): 36.8 min

With `CCC[C@H](NC(=O)[C@@H]1CCCC(=O)N1)C(=O)N1CCC[C@H]1C(N)=O` as the compound, how does the ED50 (Rattus norvegicus [2]) read?
Its ED50 is 10.6 mg/kg.

And the Sleeping time (Mus musculus)?
Its Sleeping time is 19.7 min.

And the Activity (Rattus norvegicus [3])?
The Activity was 0%.

With `CC(C)C[C@H](NC(=O)[C@@H]1CNC(=O)N1)C(=O)N1CCC[C@H]1C(N)=O` as the compound, how does the inhibition in vivo at 80 mg/kg (Rattus norvegicus [1]) read?
Its inhibition in vivo at 80 mg/kg is 40%.

What about the Sleeping time (Mus musculus) of the same compound?
Its Sleeping time is 25.8 min.

And the Activity (Rattus norvegicus [3])?
The Activity was 0%.

How did the ED50 (Rattus norvegicus [2]) turn out when `CCC[C@H](NC(=O)[C@@H]1CCCC(=O)N1)C(=O)N1CSC[C@H]1C(N)=O` was run?
The ED50 was 60.3 mg/kg.

And the Sleeping time (Mus musculus)?
The Sleeping time was 23.6 min.

How did the inhibition in vivo at 80 mg/kg (Rattus norvegicus [1]) turn out when `CCC[C@H](NC(=O)[C@@H]1CCC(=O)N1)C(=O)N[C@H](CCSC)C(N)=O` was run?
The inhibition in vivo at 80 mg/kg was 20%.

And the Sleeping time (Mus musculus)?
Its Sleeping time is 46.1 min.

And the Activity (Rattus norvegicus [3])?
The Activity was 0%.

Which Activity (Rattus norvegicus [4]) does the source give for `CCC[C@H](NC(=O)[C@@H]1CCCC(=O)N1)C(=O)N1CSC[C@@H]1C(N)=O` here?
Its Activity is “Slightly significant but not parallel”.

`CC(=O)N1CCC[C@H]1C(=O)N[C@@H](CC(C)C)C(=O)N1CCC[C@H]1C(N)=O` (Ac-Pro-Leu-Pro-NH2) was tested. Which inhibition in vivo at 80 mg/kg (Rattus norvegicus [1]) did it give?
The inhibition in vivo at 80 mg/kg was 0%.

What about the Sleeping time (Mus musculus) of the same compound?
The Sleeping time was 37.6 min.

Which results are given for `CC(C)C[C@H](NC(=O)[C@@H]1CCCN1)C(=O)N1CCC[C@H]1C(N)=O` (H-Pro-Leu-Pro-NH2)?
Activity (Rattus norvegicus [4]): Slightly significant but not parallel; inhibition in vivo at 80 mg/kg (Rattus norvegicus [1]): 0%; Sleeping time (Mus musculus): 65.6 min

Which results are given for `CC(C)C[C@H](NC(=O)[C@@H]1CCC(=O)N1)C(=O)NCC(N)=O` (HELM PEPTIDE1{[Glp].L.G.[am]}$$$$V2.0)?
inhibition in vivo at 80 mg/kg (Rattus norvegicus [1]): 0%; Sleeping time (Mus musculus): 35.8 min

With `CC(C)C[C@H](NC(=O)[C@@H]1CCC(=O)N1)C(=O)N1CCCC[C@H]1C(=O)O` (HELM PEPTIDE1{[Glp].L.[O=C(O)[C@@H]1CCCCN1[*:1]]}$$$$V2.0) as the compound, how does the Activity (Rattus norvegicus [4]) read?
Its Activity is “Slightly significant but not parallel”.

And the inhibition in vivo at 80 mg/kg (Rattus norvegicus [1])?
The inhibition in vivo at 80 mg/kg was 20%.

What about the Sleeping time (Mus musculus) of the same compound?
The Sleeping time was 33.3 min.

Which ED50 (Rattus norvegicus [2]) does the source give for `CC(C)C[C@H](NC(=O)[C@@H]1CCC(=O)N1)C(=O)N1CCCC[C@H]1C(N)=O` (HELM PEPTIDE1{[Glp].L.[O=C([C@@H]1CCCCN1[*:1])[*:2]].[am]}$$$$V2.0) here?
Its ED50 is 38.5 mg/kg.

What about the Sleeping time (Mus musculus) of the same compound?
Its Sleeping time is 16.6 min.

And the Activity (Rattus norvegicus [3])?
Its Activity is 7.2%.

How did the ED50 (Rattus norvegicus [2]) turn out when `CC(C)C[C@H](NC(=O)[C@@H]1CCC(=O)N1)C(=O)N1CSC[C@H]1C(N)=O` (HELM PEPTIDE1{[Glp].L.[O=C([C@@H]1CSCN1[*:1])[*:2]].[am]}$$$$V2.0) was run?
The ED50 was 31.4 mg/kg.

And the Sleeping time (Mus musculus)?
The Sleeping time was 17.2 min.

And the Activity (Rattus norvegicus [3])?
Its Activity is 0%.

For `CCC[C@H](NC(=O)[C@@H]1CCC(=O)N1)C(=O)N[C@H](C(N)=O)[C@@H](C)CC` (HELM PEPTIDE1{[Glp].[Nva].I.[am]}$$$$V2.0), which Sleeping time (Mus musculus) is on record?
The Sleeping time was 47.7 min.

What about the inhibition (Rattus norvegicus [5]) of the same compound?
Its inhibition is “Potentiating effect”.

What about the Activity (Rattus norvegicus [3]) of the same compound?
Its Activity is 0%.

For `CCC[C@H](NC(=O)[C@@H]1CCC(=O)N1)C(=O)N[C@@H](CC(C)C)C(N)=O` (HELM PEPTIDE1{[Glp].[Nva].L.[am]}$$$$V2.0), which inhibition in vivo at 80 mg/kg (Rattus norvegicus [1]) is on record?
The inhibition in vivo at 80 mg/kg was 20%.

What about the Sleeping time (Mus musculus) of the same compound?
Its Sleeping time is 43 min.

What about the Activity (Rattus norvegicus [3]) of the same compound?
Its Activity is 0%.

For `CCC[C@H](NC(=O)[C@@H]1CCC(=O)N1)C(=O)N1CSC[C@H]1C(N)=O` (HELM PEPTIDE1{[Glp].[Nva].[O=C([C@@H]1CSCN1[*:1])[*:2]].[am]}$$$$V2.0), which ED50 (Rattus norvegicus [2]) is on record?
Its ED50 is 56 mg/kg.

And the Sleeping time (Mus musculus)?
The Sleeping time was 26.4 min.

What about the Activity (Rattus norvegicus [3]) of the same compound?
The Activity was 0%.

What does the source list for `CC(C)C[C@H](NC(=O)[C@@H]1CSCN1)C(=O)N1CCC[C@H]1C(N)=O` (HELM PEPTIDE1{[O=C([C@@H]1CSCN1)[*:2]].L.P.[am]}$$$$V2.0)?
inhibition in vivo at 80 mg/kg (Rattus norvegicus [1]): 0%; Sleeping time (Mus musculus): 35 min; Activity (Rattus norvegicus [3]): 0%

Which results are given for `CC(C)C[C@H](NC(=O)[C@@H]1CCCC(=O)N1)C(=O)N1CCC[C@H]1C(N)=O` [POSATIRELIN]?
ED50 (Rattus norvegicus [6]): 23.5 mg/kg; Sleeping time (Mus musculus): 16.4 min; Activity (Rattus norvegicus [3]): 2.7%

Which inhibition in vivo at 80 mg/kg (Rattus norvegicus [1]) does the source give for `NC(=O)[C@@H]1CCCN1C(=O)[C@H](Cc1c[nH]cn1)NC(=O)[C@@H]1CCC(=O)N1` [PROTIRELIN] here?
Its inhibition in vivo at 80 mg/kg is 40%.

And the Sleeping time (Mus musculus)?
Its Sleeping time is 24.8 min.

And the Activity (Rattus norvegicus [3])?
The Activity was 100%.
